Laboratory results published in ChEMBL document CHEMBL1123131, “Examination of a series of 8-[3-[bis(4-fluorophenyl)amino]propyl]-1-aryl-1,3,8- triazaspiro[4.5]decan-4-ones as potential antipsychotic agents” (J Med Chem, 1985).

Tests used:
Rattus norvegicus [1] = species: Rattus norvegicus; experiment: Activity against the suppression of high base line self stimulation with electrodes in the medial forebrain of the posterior hypothalamus of male hooded rats (Peroral admin.); format: functional; conditions: po
Outline: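 Male hooded rats with electrodes in the medial forebrain bundle of the posterior hypothalamus; rapid high base-line self-stimulation rates served as base lines. Oral dosing, behaviour recorded continuously on cumulative recorders. Active if base-line rate was reduced by 50% for 1.5 h or more. Four rats per dose; ED50 by computer analysis (linear regression from doses bracketing the ED50).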

Rattus norvegicus [2] = experiment: The compound was tested (after peroral administration) for its ability to induce catalepsy in rats; format: functional; conditions: po
Outline: (§1)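 Fasted male Long-Evans hooded rats, 180–220 g, used once; oral intubation, suspended in 0.2% methylcellulose if insoluble. At least three doses, eight rats per dose. Forepaws placed on a horizontal rod 11.5 cm high, read every 30 min for 1 h then hourly to 6 h, 24 h if needed. Partial scores summed; ED50 by nonlinear regression.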

Mus musculus = experiment: Antipsychotic activity using locomotor activity (LMA)-inverted screen test in mice (i.p. admin.); format: functional; conditions: ip, read-out: MED
Outline: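 Unfasted male Swiss-Webster mice, 20–30 g, nine per dose; ip 1 h before testing in 0.2% methocel, 10 mL/kg; 10, 30, 100 mg/kg, three replicates. Inverted-screen falloff over 60 s, then photocell locomotion for 60 min versus vehicle. MED = lowest dose giving >60% locomotor inhibition with <60% falloff.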

[3] = Minimal effective dose (after peroral administration) required for signs of EPS in cebus monkeys; format: functional; conditions: po; read-out: MED
Rattus norvegicus [4] = experiment: The compound was tested (after peroral administration) for inhibition of sidman avoidance in rat; format: functional; conditions: po
Outline: (§2)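 Mature male Long-Evans rats or squirrel monkeys trained on a modified Sidman avoidance lever schedule with 0.5-s shock; 6-h sessions, given orally. Response expressed as % inhibition of nondrug avoidance responding, each animal its own control. At least three doses, four animals each, sessions at least 1 week apart; ED50 by nonlinear regression.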

[5] = The compound was tested (after peroral administration) for its ability to induced catalepsy in squirrel monkeys; format: functional; conditions: po
Outline: (§3)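 Adult squirrel monkeys, 600–1000 g, fasted overnight, oral dosing with at least 1 week between dosings. Observed hourly for at least 6 h and at 24 h. Four animals per dose, at least three doses; ED50 by nonlinear regression for quantal data.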

[6] = The compound was (after peroral administration) tested for inhibition of sidman avoidance in squirrel monkeys; format: functional; conditions: po; outline: as §2
[7] = biological target: T1, Adrenergic receptor alpha-1 (Rattus norvegicus, UniProt P15823+P23944+P43140)
T1 sequence (P15823 whole entry): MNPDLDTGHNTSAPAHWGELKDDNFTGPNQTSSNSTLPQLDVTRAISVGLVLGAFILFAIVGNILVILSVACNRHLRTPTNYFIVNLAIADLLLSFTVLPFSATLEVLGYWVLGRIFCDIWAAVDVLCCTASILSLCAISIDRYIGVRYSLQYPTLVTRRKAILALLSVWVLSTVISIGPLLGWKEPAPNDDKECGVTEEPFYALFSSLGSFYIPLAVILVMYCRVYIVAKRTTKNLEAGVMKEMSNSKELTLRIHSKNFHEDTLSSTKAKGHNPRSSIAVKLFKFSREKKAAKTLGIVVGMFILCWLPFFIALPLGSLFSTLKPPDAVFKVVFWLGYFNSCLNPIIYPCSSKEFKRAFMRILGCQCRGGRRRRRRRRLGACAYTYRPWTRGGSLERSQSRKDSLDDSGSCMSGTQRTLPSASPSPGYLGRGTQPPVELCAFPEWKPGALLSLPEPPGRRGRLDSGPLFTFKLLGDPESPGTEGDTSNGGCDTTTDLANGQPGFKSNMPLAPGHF
T1 sequence (P23944 whole entry): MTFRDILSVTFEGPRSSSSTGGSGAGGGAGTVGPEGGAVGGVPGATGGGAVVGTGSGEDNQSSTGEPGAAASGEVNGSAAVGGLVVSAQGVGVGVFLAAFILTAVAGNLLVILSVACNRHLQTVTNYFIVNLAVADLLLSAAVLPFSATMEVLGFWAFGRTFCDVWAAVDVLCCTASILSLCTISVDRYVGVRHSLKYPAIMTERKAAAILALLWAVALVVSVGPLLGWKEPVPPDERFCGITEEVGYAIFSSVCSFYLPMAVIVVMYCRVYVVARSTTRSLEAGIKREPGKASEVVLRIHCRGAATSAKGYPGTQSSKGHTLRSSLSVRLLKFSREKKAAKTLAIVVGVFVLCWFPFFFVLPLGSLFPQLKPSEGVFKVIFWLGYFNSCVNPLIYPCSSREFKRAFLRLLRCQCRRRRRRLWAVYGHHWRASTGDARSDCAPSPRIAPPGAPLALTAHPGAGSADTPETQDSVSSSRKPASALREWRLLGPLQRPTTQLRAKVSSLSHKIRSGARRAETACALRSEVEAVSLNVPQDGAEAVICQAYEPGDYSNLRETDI
T1 sequence (P43140 whole entry): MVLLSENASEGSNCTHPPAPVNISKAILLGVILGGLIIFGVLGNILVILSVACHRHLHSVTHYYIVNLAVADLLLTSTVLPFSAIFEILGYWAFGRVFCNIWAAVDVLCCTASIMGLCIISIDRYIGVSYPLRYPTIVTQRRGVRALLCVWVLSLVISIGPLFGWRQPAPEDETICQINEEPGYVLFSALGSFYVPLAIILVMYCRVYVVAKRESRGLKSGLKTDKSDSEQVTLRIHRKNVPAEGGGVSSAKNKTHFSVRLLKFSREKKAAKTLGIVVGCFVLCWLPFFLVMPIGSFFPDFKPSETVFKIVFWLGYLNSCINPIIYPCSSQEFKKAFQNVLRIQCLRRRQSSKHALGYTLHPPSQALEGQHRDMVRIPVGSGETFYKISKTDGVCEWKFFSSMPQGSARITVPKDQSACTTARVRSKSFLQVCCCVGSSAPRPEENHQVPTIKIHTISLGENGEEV

[8] = biological target: Muscarinic acetylcholine receptor; experiment: The compound was tested for inhibition of [3H]QNB binding to Muscarinic acetylcholine receptor; format: protein assay
Rattus norvegicus [9] = species: Rattus norvegicus; experiment: The compound was tested for its ability to induced catalepsy in rats; format: functional; outline: as §1
[10] = The compound was tested for its ability to induced catalepsy in squirrel monkeys; format: functional; outline: as §3
[11] = Minimal effective dose required for signs of EPS in cebus monkeys; format: functional; conditions: read-out: MED
[12] = The compound was tested for inhibition of sidman avoidance in squirrel monkeys; format: functional; outline: as §2
Rattus norvegicus [13] = species: Rattus norvegicus; experiment: The compound was tested for inhibition of sidman avoidance in rat; format: functional; outline: as §2

Compound	ED50 (Rattus norvegicus [1])	ED50 (Rattus norvegicus [2])	minimal effective dose (Mus musculus)	further results
CN1CN(c2ccccc2)C2(CCN(CCCN(c3ccc(F)cc3)c3ccc(F)cc3)CC2)C1=O	2.84 mg/kg	33 mg/kg	≤ 10 mg/kg	
O=C1NCN(c2ccc(Cl)cc2)C12CCN(CCCN(c1ccc(F)cc1)c1ccc(F)cc1)CC2	2 mg/kg		30 mg/kg	
O=C1NCN(c2ccccc2)C12CCN(CCCN(c1ccc(F)cc1)c1ccc(F)cc1)CC2		81 mg/kg	5 mg/kg	minimal effective dose [3]: 2.5 mg/kg; ED50 (Rattus norvegicus [4]): 2.8 mg/kg; ED50 [5]: 30 mg/kg; ED50 [6]: 1.7 mg/kg; IC50 [7]: > 1000 nM; IC50 [8]: > 100 nM
CN(C)CCCN1CN(c2ccccc2)C2(CCN(CCCN(c3ccc(F)cc3)c3ccc(F)cc3)CC2)C1=O	16 mg/kg	200 mg/kg		
O=C1N(Cc2ccccc2)CN(c2ccccc2)C12CCN(CCCN(c1ccc(F)cc1)c1ccc(F)cc1)CC2			> 100 mg/kg	
CN1CN(c2cccc(C(F)(F)F)c2)C2(CCN(CCCN(c3ccc(F)cc3)c3ccc(F)cc3)CC2)C1=O	> 16 mg/kg		30 mg/kg	
C=CCN1CN(c2ccccc2)C2(CCN(CCCN(c3ccc(F)cc3)c3ccc(F)cc3)CC2)C1=O	1.06 mg/kg	22 mg/kg	≤ 10 mg/kg	
O=C1NCN(c2ccc(F)cc2)C12CCN(CCCN(c1ccc(F)cc1)c1ccc(F)cc1)CC2	0.55 mg/kg	4.5 mg/kg	≤ 10 mg/kg	
O=C1NCN(c2ccccc2F)C12CCN(CCCN(c1ccc(F)cc1)c1ccc(F)cc1)CC2	> 16 mg/kg			
O=C1N(CC2CC2)CN(c2ccccc2)C12CCN(CCCN(c1ccc(F)cc1)c1ccc(F)cc1)CC2	8.39 mg/kg	200 mg/kg	30 mg/kg	
O=C1N(CO)CN(c2ccccc2)C12CCN(CCCN(c1ccc(F)cc1)c1ccc(F)cc1)CC2	0.89 mg/kg	11 mg/kg	< 10 mg/kg	
Cc1ccc(N2CNC(=O)C23CCN(CCCN(c2ccc(F)cc2)c2ccc(F)cc2)CC3)cc1	> 16 mg/kg		≤ 10 mg/kg	
O=C1NCN(c2cccc(F)c2)C12CCN(CCCN(c1ccc(F)cc1)c1ccc(F)cc1)CC2	0.78 mg/kg	4.1 mg/kg	30 mg/kg	
COc1ccc(N2CNC(=O)C23CCN(CCCN(c2ccc(F)cc2)c2ccc(F)cc2)CC3)cc1	> 16 mg/kg		30 mg/kg	
CC(C)c1ccc(N2CNC(=O)C23CCN(CCCN(c2ccc(F)cc2)c2ccc(F)cc2)CC3)cc1			> 100 mg/kg	
O=C1N(COCc2ccccc2)CN(c2ccccc2)C12CCN(CCCN(c1ccc(F)cc1)c1ccc(F)cc1)CC2	> 16 mg/kg		100 mg/kg	
CC(=O)OCN1CN(c2ccccc2)C2(CCN(CCCN(c3ccc(F)cc3)c3ccc(F)cc3)CC2)C1=O	1.03 mg/kg	17 mg/kg	< 10 mg/kg	
CN1CN(c2ccc(F)cc2)C2(CCN(CCCN(c3ccc(F)cc3)c3ccc(F)cc3)CC2)C1=O	0.96 mg/kg	54 mg/kg	≤ 10 mg/kg	
CCN(CC)CCN1CN(c2ccccc2)C2(CCN(CCCN(c3ccc(F)cc3)c3ccc(F)cc3)CC2)C1=O	5.65 mg/kg	138 mg/kg	≤ 10 mg/kg	
O=C1NCN(c2cccc(C(F)(F)F)c2)C12CCN(CCCN(c1ccc(F)cc1)c1ccc(F)cc1)CC2			> 100 mg/kg	
CN1CCN(C2=Nc3cc(Cl)ccc3Nc3ccccc32)CC1 [CLOZAPINE]			10 mg/kg	ED50 (Rattus norvegicus [9]): 133 mg/kg; ED50 [10]: > 50 mg/kg; minimal effective dose [11]: > 30 mg/kg; ED50 [12]: 4.1 mg/kg; ED50 (Rattus norvegicus [13]): 14.4 mg/kg
O=C(CCCN1CCC(O)(c2ccc(Cl)cc2)CC1)c1ccc(F)cc1 [HALOPERIDOL]	0.14 mg/kg	0.1 mg/kg	0.3 mg/kg	ED50 (Rattus norvegicus [9]): 0.47 mg/kg; ED50 [10]: 2 mg/kg; minimal effective dose [11]: 0.3 mg/kg; ED50 [12]: 0.26 mg/kg; ED50 (Rattus norvegicus [13]): 0.3 mg/kg
O=C(CCCN1CCC2(CC1)C(=O)NCN2c1ccccc1)c1ccc(F)cc1 [SPIPERONE]	1.28 mg/kg	10.8 mg/kg	< 10 mg/kg	
